Tests used:
Rattus norvegicus [1] = species on record: Rattus norvegicus; assay: Concentration required to inhibit antigen-induced release of histamine (AIR) by 50% from rat peritoneal mast cells (RMC) (in vitro); format: functional, cell-based; conditions: Mast cell, read-out: I-50
Outline: (§1)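 Rat peritoneal mast cells passively sensitized in vitro with rat anti-ovalbumin serum; compounds dissolved in Me2SO (final 0.17%). Antigen-induced and spontaneous (no antigen) histamine release measured after 15-min incubation; released and residual extracted histamine determined fluorometrically on an AutoAnalyzer.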

Rattus norvegicus [2] = species on record: Rattus norvegicus; assay: Concentration required to inhibit antigen-induced release of histamine (AIR) by 50% from rat peritoneal mast cells (RMC) (in vitro).; format: functional, cell-based; outline: as §1
Rattus norvegicus [3] = assay: Inhibition of IgE-mediated passive cutaneous anaphylaxis (PCA) by 50% in rat dosed perorally; conditions: po
Rattus norvegicus [4] = species on record: Rattus norvegicus; assay: Concentration required to inhibit antigen-induced release of histamine (AIR) by 50% from rat peritoneal mast cells (RMC) (in vitro); f = Stimulation of AIR; format: functional, cell-based; outline: as §1

| SMILES | IC50 (Rattus norvegicus [1]) [nM] | ED50 (Rattus norvegicus [3]) [mg/kg] | also measured |
| --- | --- | --- | --- |
| Oc1n[nH]c(-c2nc3ccccc3o2)n1 | 60000 |  |  |
| CC(=O)n1nc(-c2nc3ccccc3n2C)oc1=O | 500 |  |  |
| CC1=C(c2nnc(O)o2)Cc2ccccc21 |  | > 100 | I-50 (Rattus norvegicus [2]): Stimulation of AIR |
| Oc1nnc(-c2nc3cc(Cl)ccc3o2)o1 | 350 | 16 |  |
| CCOC(=O)n1nc(-c2nc3ccc(C)cc3o2)oc1=O |  |  | I-50 (Rattus norvegicus [2]): Stimulation of AIR |
| Oc1nnc(-c2cc3ccccc3o2)o1 | 1500 | 2 |  |
| Cc1ccc2oc(-c3nnc(O)o3)nc2c1 | 400 | 2 |  |
| Cn1c(-c2nnc(O)o2)nc2ccccc21 | 900 | 1 |  |
| COC(=O)c1cc(OC)c2oc(-c3nnc(O)o3)nc2c1 | 300 | 9 |  |
| CCOC(=O)n1nc(-c2nc3ccccc3n2C)oc1=O |  |  | I-50 (Rattus norvegicus [2]): Stimulation of AIR |
| CCOC(=O)c1ccc2oc(-c3nnc(O)o3)nc2c1 | 1000 |  |  |
| Cc1ccc2c(c1)nc(-c1nnc(O)o1)n2C | 6000 | 5 |  |
| CC(=O)n1nc(-c2nc3ccccc3o2)oc1=O | 1400 |  |  |
| Cn1c(-c2n[nH]c(O)n2)nc2ccccc21 |  |  | I-50 (Rattus norvegicus [4]): Stimulation of AIR |
| CCOC(=O)Cn1nc(-c2nc3ccccc3o2)oc1=O |  |  | I-50 (Rattus norvegicus [2]): Stimulation of AIR |
| Cc1cccc2oc(-c3nnc(O)o3)nc12 | 1000 |  |  |
| O=C([O-])c1cc(=O)c2c(OCC(O)COc3cccc4oc(C(=O)[O-])cc(=O)c34)cccc2o1.[Na+].[Na+] [CROMOLYN SODIUM] | 3000 | 6 |  |
| Oc1nnc(-c2nc3ccccc3o2)o1 | 1200 | 3 |  |
| CCOC(=O)n1nc(-c2nc3cc(C)ccc3n2C)oc1=O |  |  | I-50 (Rattus norvegicus [2]): Stimulation of AIR |
| Cc1ccc2nc(-c3nnc(O)o3)oc2c1 | 5000 | 2 |  |
| CCOC(=O)n1nc(-c2nc3ccccc3o2)oc1=O |  |  | I-50 (Rattus norvegicus [2]): Stimulation of AIR |
| Oc1nnc(-c2cc3cc(Cl)ccc3[nH]2)o1 |  | 9 |  |
| Oc1nnc(-c2cc3ccccc3[nH]2)o1 | 33000 |  |  |
| Cn1nc(-c2nc3ccccc3o2)oc1=O |  |  | I50 (Rattus norvegicus [4]): Stimulation of AIR |
| Oc1nnc(-c2sc3ccccc3c2Cl)o1 | 200 | > 125 |  |
| O=C(/C=C/c1ccccc1)n1nc(-c2nc3ccccc3o2)oc1=O | 15000 |  |  |

Reference: ChEMBL document CHEMBL1122783, “Synthesis of 2-(2,3-dihydro-2-oxo-1,3,4-oxadiazol-5-yl) benzo heterocycles. A novel series of orally active antiallergic agents” (J Med Chem, 1984)
